# In ChEMBL document CHEMBL3870359, “Design and Synthesis of Novel Meta-Linked Phenylglycine Macrocyclic FVIIa Inhibitors” (ACS Med Chem Lett, 2017):
# Molecular target: T1, Coagulation factor VII/tissue factor (Homo sapiens, UniProt P08709)
# Test: Inhibition of recombinant human factor-7a/TF using S2288 as substrate measured after 60 mins at 25 degC
# Assay type: protein-complex assay
# Conditions: not given
# In short: (§1)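 Ki determined against recombinant human TF/FVIIa enzyme, each value averaged from two experiments. The assay was first run at 25 °C and later moved to 37 °C to better approximate physiological conditions.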
# T1 sequence (P08709 61-212 limits assumed): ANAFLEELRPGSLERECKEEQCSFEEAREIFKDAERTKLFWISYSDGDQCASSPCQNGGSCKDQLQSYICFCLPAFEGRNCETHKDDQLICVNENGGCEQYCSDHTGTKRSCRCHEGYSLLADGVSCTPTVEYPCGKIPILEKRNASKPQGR
# T1 sequence (P08709 213-466 limits assumed): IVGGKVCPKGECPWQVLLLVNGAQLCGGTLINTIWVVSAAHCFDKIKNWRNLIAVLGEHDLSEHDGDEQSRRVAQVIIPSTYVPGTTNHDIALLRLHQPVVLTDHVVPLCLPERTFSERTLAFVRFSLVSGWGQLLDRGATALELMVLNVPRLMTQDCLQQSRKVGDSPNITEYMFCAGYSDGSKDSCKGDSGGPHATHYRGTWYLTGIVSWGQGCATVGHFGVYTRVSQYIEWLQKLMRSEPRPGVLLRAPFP
# T1 sequence (P13726 33-295 partner limits assumed): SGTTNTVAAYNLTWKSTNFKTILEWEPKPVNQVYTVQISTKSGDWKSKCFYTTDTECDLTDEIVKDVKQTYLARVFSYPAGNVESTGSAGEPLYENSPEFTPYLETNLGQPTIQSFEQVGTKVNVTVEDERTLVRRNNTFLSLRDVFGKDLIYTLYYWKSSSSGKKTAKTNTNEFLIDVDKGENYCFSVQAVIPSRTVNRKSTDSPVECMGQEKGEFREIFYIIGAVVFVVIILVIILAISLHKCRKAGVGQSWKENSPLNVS
row,SMILES,Ki [nM]
1,CN1Cc2cc(ccc2S(=O)(=O)C2CC2)NC(=O)CCc2cccc(c2)[C@@H](Nc2ccc3c(N)nccc3c2)C1=O,< 5
2,CN1Cc2cc(ccc2S(=O)(=O)C2CC2)NC(=O)NCCc2cccc(c2)[C@@H](Nc2ccc3c(N)ncc(F)c3c2)C1=O,17
3,CN1CCc2cccc(c2)[C@@H](Nc2ccc3c(N)ncc(F)c3c2)C(=O)N(C)Cc2cc(ccc2S(=O)(=O)C2CC2)NC1=O,14
4,CN1Cc2cc(ccc2S(=O)(=O)C2CC2)NC(=O)OCc2cccc(c2)[C@@H](Nc2ccc3c(N)nccc3c2)C1=O,260
5,COc1ccc2cc1[C@@H](C)CN(C)C(=O)Nc1ccc(S(=O)(=O)C3CC3)c(c1)CN(C)C(=O)[C@@H]2Nc1ccc2c(N)ncc(F)c2c1,< 5
6,CN1Cc2cc(ccc2S(=O)(=O)C2CC2)NC(=O)N(Cc2ccccc2)CCc2cccc(c2)[C@@H](Nc2ccc3c(N)ncc(F)c3c2)C1=O,80
7,COc1ccc2cc1[C@H](C)CN(C)C(=O)Nc1ccc(S(=O)(=O)C3CC3)c(c1)CN(C)C(=O)C2Nc1ccc2c(N)nccc2c1 (mixture of isomers),47
8,CN1Cc2cc(ccc2S(=O)(=O)C2CC2)NC(=O)N(CC2CCC2)CCc2cccc(c2)C(Nc2ccc3c(N)ncc(F)c3c2)C1=O (racemic),150
9,CN1Cc2cc(ccc2S(=O)(=O)C2CC2)NC(=O)N(CC2CC2)CCc2cccc(c2)C(Nc2ccc3c(N)ncc(F)c3c2)C1=O (racemic),59

# Molecular target: T1, Coagulation factor VII/tissue factor
# Test: Inhibition of recombinant human factor-7a/TF using S2288 as substrate measured after 60 mins at 37 degC
# Assay type: protein-complex assay
# Conditions: not given
# In short: as §1
row,SMILES,Ki [nM]
1,COc1ccc2cc1CCC(=O)Nc1ccc(S(=O)(=O)C3CC3)c(c1)CN(C)C(=O)[C@@H]2Nc1ccc2c(N)ncc(F)c2c1,18
2,CN1Cc2cc(ccc2S(=O)(=O)C2CC2)NC(=O)CCc2cccc(c2)[C@@H](Nc2ccc3c(N)nccc3c2)C1=O,58
3,CN1CCc2cccc(c2)[C@@H](Nc2ccc3c(N)ncc(F)c3c2)C(=O)N(C)Cc2cc(ccc2S(=O)(=O)C2CC2)NC1=O,200
4,COc1ccc2cc1[C@@H](C)CN(C)C(=O)Nc1ccc(S(=O)(=O)C3CC3)c(c1)CN(C)C(=O)[C@@H]2Nc1ccc2c(N)ncc(F)c2c1,3.8

# Test system: not listed separately
# Test: Permeability of the compound at pH 7.4 by PAMPA
# Assay type: ADME
# Conditions: read-out: permeability
row,SMILES,Papp [×10⁻⁶ cm/s]
1,COc1ccc2cc1CCC(=O)Nc1ccc(S(=O)(=O)C3CC3)c(c1)CN(C)C(=O)[C@@H]2Nc1ccc2c(N)ncc(F)c2c1,54
2,CN1CCc2cccc(c2)[C@@H](Nc2ccc3c(N)ncc(F)c3c2)C(=O)N(C)Cc2cc(ccc2S(=O)(=O)C2CC2)NC1=O,22

# Test system: not listed separately
# Test: Permeability of the compound at pH 5.5 by PAMPA
# Assay type: ADME
# Conditions: read-out: permeability
row,SMILES,Papp [×10⁻⁶ cm/s]
1,COc1ccc2cc1CCC(=O)Nc1ccc(S(=O)(=O)C3CC3)c(c1)CN(C)C(=O)[C@@H]2Nc1ccc2c(N)ncc(F)c2c1,35

# Test system: not listed separately
# Test: Half life in human liver microsomes
# Assay type: ADME
# Conditions: not given
row,SMILES,half-life [min]
1,COc1ccc2cc1CCC(=O)Nc1ccc(S(=O)(=O)C3CC3)c(c1)CN(C)C(=O)[C@@H]2Nc1ccc2c(N)ncc(F)c2c1,14
2,CN1CCc2cccc(c2)[C@@H](Nc2ccc3c(N)ncc(F)c3c2)C(=O)N(C)Cc2cc(ccc2S(=O)(=O)C2CC2)NC1=O,5
3,COc1ccc2cc1[C@@H](C)CN(C)C(=O)Nc1ccc(S(=O)(=O)C3CC3)c(c1)CN(C)C(=O)[C@@H]2Nc1ccc2c(N)ncc(F)c2c1,4
4,COc1ccc2cc1[C@H](C)CN(C)C(=O)Nc1ccc(S(=O)(=O)C3CC3)c(c1)CN(C)C(=O)C2Nc1ccc2c(N)nccc2c1 (mixture of isomers),6
5,CN1Cc2cc(ccc2S(=O)(=O)C2CC2)NC(=O)N(CC2CC2)CCc2cccc(c2)C(Nc2ccc3c(N)ncc(F)c3c2)C1=O (racemic),5

# Test system: not listed separately
# Test: Half life in rat liver microsomes
# Assay type: ADME
# Conditions: not given
row,SMILES,half-life [min]
1,COc1ccc2cc1CCC(=O)Nc1ccc(S(=O)(=O)C3CC3)c(c1)CN(C)C(=O)[C@@H]2Nc1ccc2c(N)ncc(F)c2c1,16
2,CN1CCc2cccc(c2)[C@@H](Nc2ccc3c(N)ncc(F)c3c2)C(=O)N(C)Cc2cc(ccc2S(=O)(=O)C2CC2)NC1=O,6
3,COc1ccc2cc1[C@@H](C)CN(C)C(=O)Nc1ccc(S(=O)(=O)C3CC3)c(c1)CN(C)C(=O)[C@@H]2Nc1ccc2c(N)ncc(F)c2c1,4
4,COc1ccc2cc1[C@H](C)CN(C)C(=O)Nc1ccc(S(=O)(=O)C3CC3)c(c1)CN(C)C(=O)C2Nc1ccc2c(N)nccc2c1 (mixture of isomers),6
5,CN1Cc2cc(ccc2S(=O)(=O)C2CC2)NC(=O)N(CC2CC2)CCc2cccc(c2)C(Nc2ccc3c(N)ncc(F)c3c2)C1=O (racemic),12

# Test system: not listed separately
# Test: Anticoagulant activity in factor 7 deficient human plasma assessed as concentration required for prolongation of prothrombin time
# Assay type: functional
# Conditions: not given
# In short: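 Clotting (prothrombin time) assay in FVII-deficient human plasma. Read-out is the compound concentration that prolongs clotting time 2-fold (EC2X, μM).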
row,SMILES,2PT [µM]
1,COc1ccc2cc1CCC(=O)Nc1ccc(S(=O)(=O)C3CC3)c(c1)CN(C)C(=O)[C@@H]2Nc1ccc2c(N)ncc(F)c2c1,11

# Test system: not listed separately
# Test: Oral bioavailability in rat
# Assay type: ADME, organism-based
# Conditions: in vivo, BLD = below limit of detection
row,SMILES,F
1,CN1CCc2cccc(c2)[C@@H](Nc2ccc3c(N)ncc(F)c3c2)C(=O)N(C)Cc2cc(ccc2S(=O)(=O)C2CC2)NC1=O,Bld
